Compounds with a hit are over-represented: about 2.8% of the library has one in this group of screens.
T cell HTS: T cell immune modulation candidate; actives 0.068% (n = 330,000); 2C CD8+ T cell-vesicle binding, flow cytometry; stronger effect = lower value; response (vesicle binding), % at 7 µM;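 active = response, share of CD8 T cells binding vesicles, and their 90th percentile fluorescence all below set limits, cut at about 80% in these data, passing the limit was not always enough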;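 note: values below 100% mean blocked vesicle binding to the CD8+ T cells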
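Benchmarks: naked versus QL9-loaded vesicles / Assay system: purified 2C TCR transgenic mouse naive CD8+ T cells / Technique: high-throughput flow cytometry with anti-B7-1 and anti-CD8 staining / Timing: Cell–vesicle co-incubation 1.5 h at 37 °C, staining 20 min on ice / Read-out: percent CD8+ FL2 mean versus row control / Probe or stimulus: QL9-loaded Drosophila micro-vesicles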
Rtt109 Vps75: C. albicans Rtt109 histone acetyltransferase inhibition; inhibition, % at 34.9 µM; AID 540336; purified Rtt109/Vps75, ThioGlo CoA-SH fluorescence, 4 h; actives 0.16% (n = 330,000); Q5AAJ8;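 active = inhibition of at least 50% in every replicate; inconclusive = best replicate reaches 50% inhibition but some replicates fall short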
Target sequence (Q5AAJ8 whole entry, looked up): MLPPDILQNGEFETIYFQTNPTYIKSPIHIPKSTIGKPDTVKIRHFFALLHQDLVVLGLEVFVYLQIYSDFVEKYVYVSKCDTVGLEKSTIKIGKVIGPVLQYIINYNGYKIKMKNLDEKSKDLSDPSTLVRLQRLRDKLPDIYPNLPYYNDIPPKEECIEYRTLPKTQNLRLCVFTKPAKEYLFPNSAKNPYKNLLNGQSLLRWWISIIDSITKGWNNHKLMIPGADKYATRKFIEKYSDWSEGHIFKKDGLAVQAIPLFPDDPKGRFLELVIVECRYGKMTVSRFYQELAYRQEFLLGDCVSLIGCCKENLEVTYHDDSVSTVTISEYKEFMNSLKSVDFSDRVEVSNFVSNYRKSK
NR3A LBD binder: modulates the human NR3A ligand-binding domain. NR3A LBD differential scanning fluorimetry, Tm shift; 0% = protein alone, 100% = glycine-bound protein. Tm shift relative to glycine control, % at 25 µM. actives 2.5% (n = 340,000). AID 1259313;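 active = melting temperature shift of at least 10% of the positive control shift, at one fixed dose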
JMJD2C inh: inhibitors of human GASC-1 (JMJD2C) demethylase | inhibition, % at 2.35 µM | Q9H3R0 | actives 0.069% (n = 330,000) | GST-JMJD2C(1-420) H3K9me3 demethylation, DELFIA europium;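 active = more than half of a compound's replicate wells show inhibition beyond 50%, single wells judged on their own value; inconclusive = some, but no more than half, of replicates pass 50% inhibition; inactive = no replicate passes 50% inhibition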;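 note: signal counts dimethyl H3K9 product captured on neutravidin plate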
Hits are given with their value; i = inactive; ? = inconclusive; nt = no result given; ! = not active in a repeat.

SMILES | T cell HTS | Rtt109 Vps75 | NR3A LBD binder | JMJD2C inh
Cc1ccc(-c2csc(NC(=O)/C=C/c3cccs3)n2)cc1C | i | i | 19.2 | i
COc1ccc([N+](=O)[O-])c(O)c1C(C)=O | nt | i | i | nt
Cn1c(NCC(O)c2ccccc2)nc2c1c(=O)n(Cc1ccc(Cl)c(Cl)c1)c(=O)n2C (stereo unspecified) | i | i | 12 | i
Cc1sc(NC(=O)c2cc(-c3ccccc3)nc3ccccc23)c(C(N)=O)c1C | i | i | 17 | i
CC12CN3CC(C)(CN(C1)C3c1ccc3c(c1)OCO3)C2O (stereo unspecified) | i | i | i | i
CN(C)S(=O)(=O)c1cccc(C(=O)NCCOC(=O)c2cc(F)c(F)cc2Cl)c1 | i | i | i | i
O=c1cc2oc3cc(O)c(O)cc3c(-c3ccccc3[N+](=O)[O-])c-2cc1O | i | i | i | 57
CCO[C@@H]1OC(C(=O)N2CCOCC2)=C[C@H](c2cn(C(C)=O)c3ccccc23)[C@H]1CCCO | i | i | i | i
O=C(Nc1ccc(S(=O)(=O)N2CCCC2)cc1)c1ccc([N+](=O)[O-])o1 | i | i | 27.3 | i
COc1cccc(NC(=O)CSc2nnc(NC(=O)C3CC3)s2)c1 | i | i | 31.0 | i
Cc1ccc(C(=O)N/N=C/c2ccc(OC(=O)c3ccccc3Cl)cc2)cn1 | i | i | 12.5 | i
CNC(=O)c1ccccc1S(=O)(=O)c1ccccc1C#N | i | i | 11 | i
Cc1ccc(S(=O)(=O)N2CCOCC2)cc1C(=O)NCC1CCCCC1 | i | i | i | i
CC(C)c1cccc(-c2ccc3c(c2)S(=O)(=O)c2cccc(C(=O)NCc4ccccc4Cl)c2C3=O)c1 | i | i | i | i
CN(Cc1c(C(=O)N/N=C/c2cccc(F)c2)nnn1-c1nonc1N)c1ccccc1 | i | i | 37 | i
CN(C)CCCn1c(N)c(C#N)c2nc3ccccc3nc21 | i | i | i | i
CC(=O)Nc1ccc(CN2CCN(c3cccc(C(F)(F)F)c3)CC2)cc1 | i | i | 20 | i
O=C(CSc1nc2ccccc2[nH]1)c1c[nH]c2ccccc12 | i | i | 14.4 | i
CCN1CCN(CCNC(=O)Nc2ccc([N+](=O)[O-])cc2)CC1 | i | i | i | i
O=C(CCn1cncn1)N1CCCC(N2CCN(c3cccc(C(F)(F)F)c3)CC2)C1 (stereo unspecified) | i | i | i | i
O=C(Nc1cccc(S(=O)(=O)N2CCCCC2)c1)c1ccco1 | i | i | i | i
COc1ccccc1/C=N/NC(=O)c1cc2c(ccc3ccccc32)o1 | i | i | i | i
O=C(Cn1nc(-c2ccccc2)oc1=O)OCC(=O)c1ccccc1 | i | i | i | i
Cc1ccc(C(=O)C2=C(O)C(=O)N(c3ncccn3)C2c2ccc(Cl)cc2)o1 (stereo unspecified) | i | i | 13 | i
Cc1ccc(NC(=O)c2ccc(N/N=C/c3cccc(O)c3)c([N+](=O)[O-])c2)cc1 | i | i | 256 | i
SMILES | T cell HTS | Rtt109 Vps75 | NR3A LBD binder | JMJD2C inh
COC(=O)c1c(C(=O)OC)c(-c2cccc(Cl)c2)n2c1CS(=O)(=O)C2 | i | i | i | i
CCc1nnc(NC(=O)c2ccc(-c3ccc(F)cc3)o2)s1 | i | i | 16 | i
Cc1cc2c(SCC(=O)Nc3cccc(O)c3)ncnc2s1 | nt | i | i | nt
Cc1cc(Br)ccc1SCC(=O)OCC(=O)Nc1ccc2[nH]c(=O)[nH]c2c1 | i | i | i | i
CCCCCN(C(=O)CCC(=O)OC(C)C(=O)Nc1cccc(C#N)c1)c1c(N)n(CCCC)c(=O)[nH]c1=O (stereo unspecified) | i | i | 18.1 | i
O=C(/C=C/c1cccs1)Nc1ccc([N+](=O)[O-])cc1 | i | i | 26.1 | i
COc1ccc(NC(=O)CCNS(=O)(=O)c2cccc3nonc23)cc1Cl | i | i | 18 | i
COc1ccc(N2CCN(C(=O)Cn3cnc4c3c(=O)n(C)c(=O)n4C)CC2)cc1 | i | i | i | i
CCCCNC(=O)c1ccccc1SCc1c(C)noc1C | i | i | i | i
Cc1ccc(CNC(=S)Nc2ccc(NS(=O)(=O)c3ccc(C)cc3)cc2)cc1 | i | i | 22.6 | i
COc1ccc2c(Cl)c(C(=O)N/N=C/c3c(C)[nH]c4ccccc34)sc2c1 | i | i | 32 | i
CCOC(=O)C1=C(C)N=c2s/c(=C\c3ccc(C(=O)O)cc3)c(=O)n2C1c1ccc(F)cc1 (stereo unspecified) | i | i | i | i
CC(C)(C)c1ccc(C(=O)Nc2ccc(S(=O)(=O)Nc3cnc4ccccc4n3)cc2)cc1 | i | i | 12.9 | i
CCN(CC)C(=O)CSc1nc2c(sc(=S)n2-c2ccccc2)c(=O)n1-c1ccc(OC)cc1OC | i | i | 12 | i
CCC1CN(C(=O)N2CCC(C(=O)Nc3ccccc3OC)CC2)c2ccccc2O1 (stereo unspecified) | i | i | i | i
Cc1cccc(-c2nnn3c2nc(NCCc2ccc(S(N)(=O)=O)cc2)c2ccccc23)c1 | i | i | 33 | i
O=C(C1=C(O)C(=O)N(CC2CCCO2)C1c1ccccc1F)c1ccco1 (stereo unspecified) | i | i | i | i
CC1(C)COC(c2ccc3c(c2)OCO3)OC1 | nt | i | 11 | nt
CCN(C[C@H]1N[C@@](C)(C(=O)OC)[C@H]2C(=O)N(Cc3ccccc3)C(=O)[C@@H]12)C(=O)NC(C)C | i | i | 14 | i
O=C(Nc1ccc(Br)cc1)c1cccc(S(=O)(=O)Nc2ccccn2)c1 | i | i | i | i
CCOc1ccc(C(=O)/C=C/c2cn(CN3CCN(C)CC3)c3ccccc23)cc1 | i | i | 32 | i
Cc1ccc(C(=O)N/N=C\c2ccc(-c3ccc(Cl)c(Cl)c3)o2)cn1 | i | i | 11.8 | i
O=C(C(=O)c1cccnc1)c1cccnc1 | i | i | i | i
Cc1cccc(C(C)C)c1NC(=O)COC(=O)c1cccc(S(=O)(=O)N2CCc3ccccc3C2)c1 | i | i | 21.7 | i
COc1ccc(OC)c(S(=O)(=O)n2nc(-c3ccccc3)cc2N)c1 | i | i | 22 | i
SMILES | T cell HTS | Rtt109 Vps75 | NR3A LBD binder | JMJD2C inh
CCOc1ccccc1NC(=O)C1CCCN(S(=O)(=O)c2ccc(-n3cnnn3)cc2)C1 (stereo unspecified) | i | i | i | i
O=C(N/N=C/c1ccc[nH]1)c1ccccc1[N+](=O)[O-] | i | i | i | i
N#C/C(=C/c1ccc(N2CCCCC2)cc1)c1cccc(F)c1 | i | i | 12 | i
Cc1ccc(NC(=S)Nc2ccc(F)cc2)cc1C | i | 50 | i | i
COc1ccc(NC(=O)c2cccc(S(=O)(=O)Nc3ccc(Br)cc3)c2)cn1 | i | i | 22 | i
O=C(Nc1ccc([N+](=O)[O-])cc1)Nc1ccc2[nH]c(=O)[nH]c2c1 | i | i | 24 | i
CNC(=O)c1nc(C)c(C2(C)CC(c3ccccc3)=NO2)s1 (stereo unspecified) | i | i | i | i
O=C(O)c1cnn2c(C(F)(F)F)cc(-c3ccco3)nc12 | i | i | i | i
O=[N+]([O-])c1ccc(SCCc2ccncc2)cc1 | i | i | 11! | i

Screens as filed in PubChem.
